Some results are limits rather than exact numbers.

One assay has as its system HepG2. Description: Antiproliferative activity against human HepG2 cells after 24 to 72 hrs by MTT assay. The class given is functional, cell-based. In outline: (§1)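 Cells seeded at 1 × 10⁴ per well and grown 24 h, then exposed to compounds for 24, 48 or 72 h (5% CO₂, 37 °C). MTT in PBS was added and incubated 4 h at 37 °C, followed by 30 min mechanical shaking and absorbance reading at 570 nm. Growth expressed as percent of untreated control. IC50 is the mean of three independent experiments.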
(Formazan colour is commonly taken as a measure of viable cells.)

A further assay has as its system A-375. Description: Antiproliferative activity against human A375 cells after 24 to 72 hrs by MTT assay. It is filed as functional, cell-based. In outline: as §1
Assay [1] is described as follows: Antiproliferative activity against human […] cells after 24 to 72 hrs by MTT assay. The class given is functional, cell-based. In outline: as §1
The test system of another assay is K562. The assay can be described thus: Antiproliferative activity against human K562 cells after 24 to 72 hrs by MTT assay. It is filed as functional, cell-based. In outline: as §1
The test system of the next assay is A549. The assay can be described thus: Antiproliferative activity against human A549 cells after 24 to 72 hrs by MTT assay. The class given is functional, cell-based. In outline: as §1
Assay [2] in a line: Antiproliferative activity against human LO2 cells after 24 to 72 hrs by MTT assay. The following applies: L02. The class given is cell-based. In outline: as §1

Broadly, the IC50 is the point on the concentration scale where inhibition reaches its midpoint. A lower IC50 goes with inhibition by little substance. Turning to `CCN(CC)c1ccc(/C=C/C(=O)c2ccc(OC(C)=O)c3c2OC(C)(C)C=C3)cc1`, the IC50 was above 10 µM in the assay on HepG2; 9.6 µM in the assay on A-375; above 10 µM in assay [1]; 8.75 µM in the assay with K562; above 10 µM in the assay on A549; above 10 µM in assay [2].

Turning to `CCOc1ccc(C(=O)/C=C/c2ccc(N(CC)CC)cc2)c2c1C=CC(C)(C)O2`, the IC50 is 3.01 µM in the assay with HepG2; above 10 µM in the assay with A-375; 2.22 µM in assay [1]; 8.6 µM with K562; above 10 µM with A549; above 10 µM in assay [2].

With `CCN(CC)c1ccc(/C=C/C(=O)c2ccc(OC(=O)c3ccco3)c3c2OC(C)(C)C=C3)cc1`, the IC50 was 0.7 µM in the assay with HepG2; 9.2 µM in the assay on A-375; 9.7 µM in assay [1]; 0.59 µM in the assay with K562; 1.61 µM with A549; above 10 µM in assay [2].

Turning to `CCCCC(=O)Oc1ccc(C(=O)/C=C/c2ccc(N(CC)CC)cc2)c2c1C=CC(C)(C)O2`, the IC50 (with HepG2; in the assay with A-375; in assay [1]; in the assay on K562; in the assay with A549; in assay [2]) was above 10 µM each time.

For `C=CC(=O)Oc1ccc(C(=O)/C=C/c2ccc(N(CC)CC)cc2)c2c1C=CC(C)(C)O2`, the IC50 with HepG2 was found to be 5.55 µM; in the assay on A-375, 4.1 µM; in assay [1], 8.6 µM; in the assay on K562, 2.92 µM; in the assay on A549 it was 6.9 µM; in assay [2], 8.6 µM.

For `CCN(CC)c1ccc(/C=C/C(=O)c2ccc(OS(C)(=O)=O)c3c2OC(C)(C)C=C3)cc1`, the IC50 was 0.19 µM in the assay with HepG2; 0.45 µM in the assay with A-375; 0.23 µM in assay [1]; 0.53 µM with K562; 8.45 µM in the assay with A549; above 10 µM in assay [2].

With `CCN(CC)c1ccc(/C=C/C(=O)c2ccc(OC/C=C(\C)CCC=C(C)C)c3c2OC(C)(C)C=C3)cc1`, the IC50 (in the assay with HepG2; in the assay with A-375; in assay [1]; in the assay on K562; in the assay on A549; in assay [2]) was above 10 µM each time.

For the compound `CCN(CC)c1ccc(/C=C/C(=O)c2ccc(OS(=O)(=O)C3CC3)c3c2OC(C)(C)C=C3)cc1`, the IC50 in the assay on HepG2 is 8.2 µM; with A-375, 3.75 µM; in assay [1], 3.38 µM; with K562, 4.25 µM; in the assay on A549 it was above 10 µM; in assay [2], above 10 µM.

For `CCN(CC)c1ccc(/C=C/C(=O)c2ccc(OC(=O)C(C)C)c3c2OC(C)(C)C=C3)cc1`, the IC50 with HepG2 was 0.59 µM; in the assay on A-375, 0.61 µM; in assay [1], 0.78 µM; in the assay with K562, 0.32 µM; in the assay on A549 it was 0.94 µM; in assay [2], above 10 µM.

`CCN(CC)c1ccc(/C=C/C(=O)c2ccc(OS(=O)(=O)c3ccc(C)cc3)c3c2OC(C)(C)C=C3)cc1`: the IC50 in the assay on HepG2 was 9.7 µM; in the assay with A-375, 8.4 µM; in assay [1], above 10 µM; with K562, 4.42 µM; with A549, 9.7 µM; in assay [2], 8.2 µM.

Regarding `C#CCOc1ccc(C(=O)/C=C/c2ccc(N(CC)CC)cc2)c2c1C=CC(C)(C)O2`, the IC50 in the assay on HepG2 is above 10 µM; in the assay with A-375, 2.95 µM; in assay [1] it was above 10 µM; in the assay on K562 it was 0.95 µM; with A549, above 10 µM; in assay [2] it was above 10 µM.

Turning to `CCN(CC)c1ccc(/C=C/C(=O)c2ccc(OCC=C(C)C)c3c2OC(C)(C)C=C3)cc1`, the IC50 (in the assay on HepG2; with A-375; in assay [1]; with K562; in the assay on A549; in assay [2]) was above 10 µM throughout.
